From ChEMBL document CHEMBL1133665, “Secondary amides of (R)-3,3,3-trifluoro-2-hydroxy-2-methylpropionic acid as inhibitors of pyruvate dehydrogenase kinase” (J Med Chem, 2000)
The source made the active and inactive calls. The rule behind the calls is not given here.

Assays:
[1] = molecular target: Pyruvate dehydrogenase kinase (Rattus norvegicus, UniProt Q63065+A6IPZ9+Q64536+O54937); assay: Inhibitory activity tested against Pyruvate Dehydrogenase Kinase (PDHK) receptor from rats.; type: protein assay
How it was run: (§1)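 Commercial PDH complex used as the kinase-containing preparation. PDHK inhibition read spectrophotometrically as NADH production at 340 nm, measured with and without ATP. IC50 ± standard error, from purified substances.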

[2] = test system: Rattus norvegicus; assay: In vivo %control of lactate in normal Sprague-Dawley rats after 2 hr at a dose of 300 umol/Kg; Not active; type: functional, organism-based
How it was run: (§2)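 Male Sprague-Dawley rats, about 200 g, randomly assigned to groups (n = 6/group) and fasted 24 h. Single oral dose of compound in 0.5% carboxymethylcellulose/0.2% Tween-80 (1 mL/100 g), or vehicle alone. Blood taken 2 h post-dose into heparin/fluoride tubes; lactate measured on a biochemistry analyzer. Expressed as percent of vehicle control; groups compared by two-tailed unpaired t-test.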

[3] = molecular target: Pyruvate dehydrogenase kinase (Rattus norvegicus) (UniProt Q63065+A6IPZ9+Q64536+O54937); assay: Inhibition of Pyruvate Dehydrogenase Kinase (PDHK) receptor from rats; Inactive; type: protein assay; how it was run: as §1
[4] = test system: Rattus norvegicus; assay: In vivo %control of lactate in normal Sprague-Dawley rats after 2 hr at a dose of 30 umol/Kg; Not active; type: functional, organism-based; how it was run: as §2
[5] = organism: Homo sapiens; assay: Effective concentration required to increase the oxidation of lactate in cellular assay using Human Skin Fibroblasts; type: functional
How it was run: (§3)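 Human fibroblasts harvested with trypsin 2-4 days post-confluence and assayed in suspension ((3.5-5) × 10^5 cells per tube) with test compound or solvent control. Equilibrated at 37 °C, then started with DMEM-S containing 25 µM lactate and 0.2 µCi/mL d,l-[1-14C]lactate. Gassed with 95% O2/5% CO2 and shaken 25 min at 37 °C. Stopped with TCA; released 14CO2 trapped and counted by scintillation. EC50 ± standard error.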

[6] = test system: Rattus norvegicus; assay: In vivo %control of lactate in normal Sprague-Dawley rats after 2 hr at a dose of 30 umol/Kg; type: functional; how it was run: as §2
[7] = organism: Homo sapiens; assay: Effective concentration required to increase the oxidation of lactate in cellular assay using Human Skin Fibroblasts; Inactive; type: functional; how it was run: as §3
[8] = test system: Rattus norvegicus; assay: In vivo %control of lactate in normal Sprague-Dawley rats after 2 hr at a dose of 300 umol/Kg; type: functional; how it was run: as §2

Row | Structure (SMILES) | IC50 [1] [µM] | further results
1 | C[C@@](O)(C(=O)NC1C2CC3CC(C2)CC1C3)C(F)(F)F (stereo not given in full) | 0.3 | NA [2]: inactive
2 | C[C@@H]1CN(C(=O)[C@@](C)(O)C(F)(F)F)CCN1 | – | IA [3]: inactive
3 | C[C@@](O)(C(=O)N1CCN(/C(=N/C#N)Oc2ccccc2)CC1)C(F)(F)F | 6 | –
4 | O=C(NC1C2CC3CC(C2)CC1C3)C1(O)CC1 (stereo not given) | 15 | –
5 | C[C@@H]1CN(C(=O)[C@@](C)(O)C(F)(F)F)CCN1Cc1ccccc1 | > 1 | –
6 | C[C@@H]1CN(C(=O)[C@@](C)(O)C(F)(F)F)CCN1S(=O)(=O)c1cccc2ccccc12 | 0.025 | NA [4]: inactive
7 | C[C@@H]1CN(C(=O)[C@@](C)(O)C(F)(F)F)CCN1C(=O)c1ccc(C(=O)c2ccccc2)cc1 (stereo in doubt; 11g) | 0.034 | EC50 [5]: 0.473 µM; Control [6]: 66%
8 | C[C@@H]1CN(C(=O)[C@@](C)(O)C(F)(F)F)CCN1c1cc([N+](=O)[O-])ccn1 | 0.112 | NA [4]: inactive
9 | C[C@@](O)(C(=O)N1CCN(Cc2ccccc2)CC1)C(F)(F)F | 19.9 | –
10 | CCCC1CCN(C(=O)C(C)(OC)C(F)(F)F)CC1 (stereo not given) | – | IA [3]: inactive
11 | CCC(O)(C(=O)Nc1ccccc1Cl)C(F)(F)F (stereo not given) | 20 | –
12 | C[C@@H]1CN(C(=O)[C@@](C)(O)C(F)(F)F)CCN1C(=O)c1ccc(C(=O)c2ccccc2)cc1 (stereo in doubt; 11r) | 15 | –
13 | C[C@@](O)(C(=O)N1CCCN(c2cc(Cl)ccn2)CC1)C(F)(F)F | 2.59 | –
14 | CCCC1CCN(C(=O)[C@](C)(O)C(F)(F)F)CC1 | 75 | –
15 | CC(C)(O)C(=O)Nc1ccccc1Cl | 5 | –
16 | C[C@@H]1CN(C(=O)[C@@](C)(O)C(F)(F)F)[C@@H](C)CN1C(=O)OCc1ccccc1 | 0.0143 | –
17 | O=C(NC1C2CC3CC(C2)CC1C3)C(O)(C(F)(F)F)C(F)(F)F (stereo not given) | 17 | –
18 | C[C@](O)(C(=O)Nc1ccccc1Cl)C(F)(F)F | 9.8 | –
19 | O=C(Nc1ccc(Cl)cc1)N1CCC(Cc2ccccc2)CC1 | – | IA [3]: inactive

Row | Structure (SMILES) | IC50 [1] [µM] | further results
20 | CC1(C(F)(F)F)OC(=O)N(C2CCCCC2)C1=O (stereo in doubt; 9) | – | IA [3]: inactive
21 | C[C@@](O)(C(=O)N1CCN(C(=O)c2ccccc2)CC1)C(F)(F)F | 31.7 | –
22 | CC1CCCCN1C(=O)[C@@](C)(O)C(F)(F)F (stereo not given in full) | 2 | –
23 | COC(C)(C(=O)NC1C2CC3CC(C2)CC1C3)C(F)(F)F (stereo not given) | – | IA [3]: inactive
24 | CC(Oc1ccccc1)(C(=O)NC1CCCCC1)C(F)(F)F (stereo not given) | – | IA [3]: inactive
25 | O=C(N1CCC(Cc2ccccc2)CC1)C1(O)CC1 | 260 | –
26 | CNS(=O)(=O)Nc1ccccc1Cl | – | IA [3]: inactive
27 | C[C@@](O)(C(=O)N1CCCN(C(=O)c2ccccc2)CC1)C(F)(F)F | 5.62 | –
28 | CCC(C)(O)C(=O)Nc1ccccc1Cl (stereo not given) | 23 | –
29 | C/N=C(\S)N1CC=C(C(C)(C)C)CC1 | 180 | –
30 | CNS(=O)(=O)NC1C2CC3CC(C2)CC1C3 (stereo not given) | – | IA [3]: inactive
31 | CC(C)CC(Cl)C(=O)N1CCC(Cc2ccccc2)CC1 (stereo not given) | – | IA [3]: inactive
32 | CNC(=O)N1CCC(Cc2ccccc2)CC1 | 22.4 | IA [7]: inactive
33 | CC(=O)N1CCCCC1 | – | IA [3]: inactive
34 | CC(O)(C(=O)N1CCC(Cc2ccccc2)CC1)C(F)(F)F (stereo not given) | 2.16 | EC50 [5]: 29 µM; NA [2]: inactive
35 | COC(=O)c1ccc(C(=O)N2C[C@H](C)N(C(=O)[C@@](C)(O)C(F)(F)F)C[C@H]2C)cc1 | 0.019 | –
36 | CNS(=O)(=O)N1CCC(Cc2ccccc2)CC1 | – | IA [3]: inactive
37 | CC(C)(C)C(=O)N1CCC(Cc2ccccc2)CC1 | 282 | IA [7]: inactive
38 | CC(=O)C(=O)NC1C2CC3CC(C2)CC1C3 (stereo not given) | – | IA [3]: inactive

Row | Structure (SMILES) | IC50 [1] [µM] | further results
39 | COc1cc(C(=O)N2CCN(C(=O)[C@@](C)(O)C(F)(F)F)C[C@H]2C)cc(OC)c1OC | 0.04 | EC50 [5]: 0.159 µM; Control [6]: 71%; Control [8]: 60%
40 | CN(C)C(=O)N1CCC(Cc2ccccc2)CC1 | 416 | –
41 | COC(C)(C(=O)Nc1ccccc1Cl)C(F)(F)F (stereo not given) | – | IA [3]: inactive
42 | CC(=O)N1CCC(Cc2ccccc2)CC1 | 74 | IA [7]: inactive
43 | CC1(C(F)(F)F)OC(=O)N(C2CCCCC2)C1=O (stereo in doubt; 8) | – | IA [3]: inactive
44 | C[C@@](O)(C(=O)N1CCN(c2ccccn2)CC1)C(F)(F)F | 3.37 | EC50 [5]: 13 µM; Control [8]: 68%
45 | O=C(C(Cl)Cl)N1CCC(Cc2ccccc2)CC1 | 0.179 | EC50 [5]: 1.12 µM; NA [2]: inactive
46 | C[C@@](O)(C(=O)N1CCNCC1)C(F)(F)F | – | IA [3]: inactive
47 | C[C@@](O)(C(=O)N1CCN(C(=O)c2ccc(C#N)cc2)CC1)C(F)(F)F | 6.7 | –
48 | O=C(Nc1ccccc1Cl)C(Cl)Cl | 47 | –
49 | C[C@@H]1CN(C(=O)[C@@](C)(O)C(F)(F)F)CCN1C(=O)OCc1ccccc1 | 0.021 | –
50 | CC(C)(O)C(=O)N1CCC(Cc2ccccc2)CC1 | 150 | –
51 | C[C@@H]1CN(C(=O)[C@@](C)(O)C(F)(F)F)[C@@H](C)CN1S(=O)(=O)c1cccc2ccccc12 | 0.0045 | NA [4]: inactive
52 | CC(C)NC(=O)N1CCC(Cc2ccccc2)CC1 | – | IA [3]: inactive
53 | C[C@@H]1CN(C(=O)[C@@](C)(O)C(F)(F)F)CCN1S(=O)(=O)c1ccc(C(C)(C)C)cc1 | 0.036 | –
54 | C[C@@H]1CN(C(=O)[C@@](C)(O)C(F)(F)F)CCN1S(=O)(=O)c1ccccc1 | 0.037 | NA [4]: inactive
55 | C[C@@H]1CN(S(=O)(=O)c2cccc3ccccc23)[C@@H](C)CN1C(=O)[C@@](C)(O)C(F)(F)F | 49 | –
56 | CNC(=O)N1CCCCC1 | – | IA [3]: inactive

Second part, led by results:

Row | IC50 [1] [µM] | Structure (SMILES) | further results
57 | 5.56 | C[C@@](O)(C(=O)N1CCN(S(=O)(=O)c2ccccc2)CC1)C(F)(F)F | –
58 | 5.02 | C[C@@](O)(C(=O)N1CCN(C(=O)c2cccc3ccccc23)CC1)C(F)(F)F | –
59 | 0.0091 | C[C@@H]1CN(C(=O)[C@@](C)(O)C(F)(F)F)[C@@H](C)CN1/C(=N/C#N)Oc1ccccc1 | –
60 | 14 | CCC(O)(C(=O)NC1C2CC3CC(C2)CC1C3)C(F)(F)F (stereo not given) | –
61 | 23.9 | CC(O)(C(=O)N1CCCCC1)C(F)(F)F (stereo not given) | –
62 | 310 | CC(O)C(=O)N1CCC(Cc2ccccc2)CC1 (stereo not given) | –
63 | 11 | C[C@](O)(C(=O)NC1C2CC3CC(C2)CC1C3)C(F)(F)F (stereo not given in full) | –
64 | 1000 | COC(=O)N1CCC(Cc2ccccc2)CC1 | –
65 | 6.2 | C[C@@](O)(C(=O)NC1CCCCC1)C(F)(F)F | –
66 | > 300 | C[C@@H]1CN(Cc2ccccc2)[C@@H](C)CN1C(=O)[C@@](C)(O)C(F)(F)F | IA [3]: inactive
67 | 10 | CC(C)(O)C(=O)NC1C2CC3CC(C2)CC1C3 (stereo not given) | –
68 | 0.064 | C[C@@H]1CN(C(=O)[C@@](C)(O)C(F)(F)F)CCN1C(=O)C1CCCCC1 | Control [6]: 77%
69 | 2.6 | CC(Cl)C(=O)N1CCC(Cc2ccccc2)CC1 (stereo not given) | –
70 | 0.039 | Cc1cc(C)c(S(=O)(=O)N2CCN(C(=O)[C@@](C)(O)C(F)(F)F)C[C@H]2C)c(C)c1 | –
71 | 30 | O=C(N1CCC(Cc2ccccc2)CC1)C(Cl)(Cl)Cl | –
72 | 560 | C/N=C(/S)N1CCC(Cc2ccccc2)CC1 | –
73 | 17 | CC(C)[C@H]1CN(C(=O)c2ccc(C#N)cc2)[C@H](C)CN1C(=O)[C@@](C)(O)C(F)(F)F | –
74 | 47 | C[C@@](O)(C(=O)N1CCCN(Cc2ccccc2)CC1)C(F)(F)F | –
75 | 3.1 | CCCC1CCN(C(=O)[C@@](C)(O)C(F)(F)F)CC1 | –
76 | 0.028 | C[C@@H]1CN(C(=O)[C@@](C)(O)C(F)(F)F)CCN1C(=O)c1cc(Cl)cc(Cl)c1 | –
77 | 2.84 | C[C@@](O)(C(=O)N1CCN(c2cc([N+](=O)[O-])ccn2)CC1)C(F)(F)F | –
78 | 0.013 | C[C@@H]1CN(C(=O)[C@@](C)(O)C(F)(F)F)[C@@H](C)CN1C(=O)C1CCCCC1 | –
79 | 0.0198 | C[C@@H]1CN(C(=O)[C@@](C)(O)C(F)(F)F)[C@@H](C)CN1C(=O)c1ccc(C(=O)c2ccccc2)cc1 | –
80 | 0.049 | C[C@@H]1CN(C(=O)[C@@](C)(O)C(F)(F)F)CCN1/C(=N/C#N)Oc1ccccc1 | Control [6]: 65%
81 | 0.0033 | C[C@@H]1CN(C(=O)[C@@](C)(O)C(F)(F)F)[C@@H](C)CN1C(=O)c1cc(Cl)cc(Cl)c1 | –
82 | 0.173 | C[C@@H]1CN(C(=O)[C@@](C)(O)C(F)(F)F)CCN1C(=O)c1ccccc1 | –
83 | 0.3 | C[C@@](O)(C(=O)Nc1ccccc1Cl)C(F)(F)F | EC50 [5]: 5.4 µM; NA [2]: inactive
84 | 4.16 | C[C@@](O)(C(=O)N1CCN(c2ccccc2)CC1)C(F)(F)F | EC50 [5]: 25.2 µM; Control [8]: 68%
